Assay results as given in ChEMBL document CHEMBL5252516, “Linker Modification Strategies To Control the Prostate-Specific Membrane Antigen (PSMA)-Targeting and Pharmacokinetic Properties of DOTA-Conjugated PSMA Inhibitors” (J Med Chem, 2016).

Columns and labels:
[1] = Retention time of the compound by HPLC; format: physicochemical
[2] = Ratio of drug uptake in tumor to muscle in iv dosed BALB/c athymic nude mouse xenografted with human LNCaP cells treated with 68Ga-labeled compound measured after 1 hr by microPET imaging analysis; format: ADME, organism-based; details: in vivo
Procedure, shortened: (§1)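 Male BALB/c nu/nu mice, 6–8 weeks old, with subcutaneous LNCaP xenografts (6 × 10^6 cells in 50% Matrigel, right trunk) of about 1 cm. Tail-vein injection of 68Ga-labelled compound (~30 MBq, 0.5 nmol) under sevoflurane. Dynamic µPET: 60 min emission scan, then 100–120 min scan. SUVmean for tumor, muscle and kidney at 1 h; tumor/muscle ratio. One animal per compound.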

[3] = Drug uptake in iv dosed BALB/c athymic nude mouse muscle xenografted with human LNCaP cells treated with 68Ga-labeled compound measured after 1 hr by microPET imaging analysis; format: ADME, organism-based; details: in vivo; procedure, shortened: as §1
[4] = molecular target: T1, Glutamate carboxypeptidase 2 (Homo sapiens, UniProt Q04609); assay: Inhibition of PSMA in human LNCaP cells assessed as cell surface binding per 10^6 cells using 177Lu-labeled compound after 45 mins by gamma counting analysis; format: cell-based
Procedure, shortened: (§2)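 LNCaP cells (10^5/well) seeded on poly-L-lysine 24 h before. Incubated 45 min at 37 °C with 32 nM 177Lu-labelled compound (25 GBq/µmol) in Opti-MEM, with or without 500 µM 2-PMPA as blocker. Four ice-cold PBS washes, surface fraction stripped with 50 mM glycine pH 2.8, internalized fraction released by 0.3 M NaOH lysis. Both fractions gamma-counted, specific values given as %IA/10^6 cells. Triplicate.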
Target sequence in this assay (Q04609 whole entry, looked up): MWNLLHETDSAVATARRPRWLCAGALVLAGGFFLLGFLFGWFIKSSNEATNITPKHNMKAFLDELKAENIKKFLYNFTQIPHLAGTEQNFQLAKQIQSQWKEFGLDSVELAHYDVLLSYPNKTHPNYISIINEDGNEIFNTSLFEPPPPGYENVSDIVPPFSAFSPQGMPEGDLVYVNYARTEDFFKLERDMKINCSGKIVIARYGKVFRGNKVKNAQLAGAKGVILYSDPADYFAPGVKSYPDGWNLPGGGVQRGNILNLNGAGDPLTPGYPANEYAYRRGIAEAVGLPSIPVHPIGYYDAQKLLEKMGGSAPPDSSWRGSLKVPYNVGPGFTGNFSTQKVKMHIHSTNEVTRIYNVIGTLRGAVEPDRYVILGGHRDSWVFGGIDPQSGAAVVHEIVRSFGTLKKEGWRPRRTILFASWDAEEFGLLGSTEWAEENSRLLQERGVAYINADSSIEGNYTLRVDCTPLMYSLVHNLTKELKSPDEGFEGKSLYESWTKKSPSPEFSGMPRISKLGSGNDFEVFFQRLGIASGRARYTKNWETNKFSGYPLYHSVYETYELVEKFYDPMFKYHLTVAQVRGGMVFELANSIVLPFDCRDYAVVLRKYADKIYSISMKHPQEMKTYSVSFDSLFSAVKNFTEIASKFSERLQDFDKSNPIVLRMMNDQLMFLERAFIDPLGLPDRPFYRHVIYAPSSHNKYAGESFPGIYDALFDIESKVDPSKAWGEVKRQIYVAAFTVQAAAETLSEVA

[5] = Drug uptake in iv dosed BALB/c athymic nude mouse kidney xenografted with human LNCaP cells treated with 68Ga-labeled compound measured after 1 hr by microPET imaging analysis; format: ADME, organism-based; details: in vivo; procedure, shortened: as §1
[6] = molecular target: T1, Glutamate carboxypeptidase 2; assay: Binding affinity to PSMA in human LNCaP cells after 45 mins in presence of 68Ga-labeled PSMA-10 by gamma counting assay; format: cell-based
Target sequence in this assay (Q04609 whole entry): as the sequence (Q04609 whole entry, looked up) above

[7] = molecular target: T1, Glutamate carboxypeptidase 2; assay: Inhibition of PSMA in human LNCaP cells assessed as specific internalization per 10^6 cells using 177Lu-labeled compound after 45 mins by gamma counting analysis; format: cell-based; procedure, shortened: as §2
Target sequence in this assay (Q04609 whole entry, looked up): as above

[8] = Drug uptake in iv dosed BALB/c athymic nude mouse tumor xenografted with human LNCaP cells treated with 68Ga-labeled compound measured after 1 hr by microPET imaging analysis; format: ADME, organism-based; details: in vivo; procedure, shortened: as §1
[9] = Binding affinity to human serum protein after 1 hr by gel filtration method; format: ADME
[10] = Drug uptake in iv dosed BALB/c athymic nude mouse tumor xenografted with human LNCaP cells treated with 68Ga-labeled compound measured upto 120 mins by microPET imaging analysis; format: ADME, organism-based; details: in vivo, 2 h; procedure, shortened: as §1
[11] = Distribution coefficient, logD of the compound at pH 7.4 in n-octanol/0.1 M HEPES by shake flask method; format: physicochemical
Procedure, shortened: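 Radiolabelled compound shaken to equilibrium in n-octanol / 0.1 M HEPES pH 7.4. Aliquots of both phases gamma-counted and logD calculated from the phase ratio. Mean ± SD.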

Row | Retention_time [1] | Ratio [2] | SUV [3] | specific cell surface binding (% of applied activity per 10^6 cells) [4] | SUV [5] | Ki [6] | specific internalization (% of added activity per 10^6 cells) [7] | SUV [8] | PB [9] | Drug uptake [10] | logD [11] | SMILES
1 | 1.95 min | 5.4 | 0.11 | 21.4% | 4.16 | 0.53 nM | 12.5% | 0.58 | Not Active | Active | -2.06 | O=C(O)CC[C@H](NC(=O)N[C@@H](CCCCNC(=O)c1ccc(CNC(=O)c2ccc(CNC(=O)c3ccc(CNC(=O)CN4CCN(CC(=O)O)CCN(CC(=O)O)CCN(CC(=O)O)CC4)cc3)cc2)cc1)C(=O)O)C(=O)O
2 | 2.07 min | 3.9 | 0.14 | 4.49% | 8.1 | 24.7 nM | 2.7% | 0.54 | Not Active | Not Active | -1.43 | O=C(O)CC[C@H](NC(=O)N[C@@H](CCCCNC(=O)[C@H]1CC[C@H](CNC(=O)c2ccc(CNC(=O)CN3CCN(CC(=O)O)CCN(CC(=O)O)CCN(CC(=O)O)CC3)cc2)CC1)C(=O)O)C(=O)O
3 | 2.32 min | 5.2 | 0.1 | 16.8% | 3.63 | 1.81 nM | 7.17% | 0.52 | Not Active | Active | -2.1 | O=C(O)CC[C@H](NC(=O)N[C@@H](CCCCNC(=O)[C@H](Cc1ccc2ccccc2c1)NC(=O)c1ccc(CNC(=O)CN2CCN(CC(=O)O)CCN(CC(=O)O)CCN(CC(=O)O)CC2)cc1)C(=O)O)C(=O)O
